ChEMBL document CHEMBL1157565, “Discovery of 1-[3-(4-bromo-2-methyl-2h-pyrazol-3-yl)-4-methoxyphenyl]-3-(2,4-difluorophenyl)urea (nelotanserin) and related 5-hydroxytryptamine2A inverse agonists for the treatment of insomnia” (J Med Chem, 2010)
Activity calls are given as the source filed them. The calls are words filed in the database; no cut-off is given here.

What was measured:
[1] = target: T1, 5-hydroxytryptamine receptor 2A (Homo sapiens, UniProt P28223); assay: Displacement of [125I]DOI from human recombinant 5HT2A receptor expressed in HEK293 cells by scintillation counting
T1 sequence (P28223 whole entry): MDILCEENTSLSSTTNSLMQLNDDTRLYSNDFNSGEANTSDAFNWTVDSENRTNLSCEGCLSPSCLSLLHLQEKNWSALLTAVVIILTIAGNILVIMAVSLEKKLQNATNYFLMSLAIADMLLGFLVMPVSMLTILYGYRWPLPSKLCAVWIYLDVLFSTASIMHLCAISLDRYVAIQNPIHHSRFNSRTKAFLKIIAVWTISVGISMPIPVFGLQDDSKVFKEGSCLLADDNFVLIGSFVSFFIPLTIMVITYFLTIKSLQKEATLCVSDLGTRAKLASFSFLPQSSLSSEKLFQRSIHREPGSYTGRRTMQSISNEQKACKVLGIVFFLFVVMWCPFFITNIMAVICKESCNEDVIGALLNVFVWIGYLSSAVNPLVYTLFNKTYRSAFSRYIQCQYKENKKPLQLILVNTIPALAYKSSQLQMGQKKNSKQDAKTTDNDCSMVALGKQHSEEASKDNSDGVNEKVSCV

[2] = target: T1, 5-hydroxytryptamine receptor 2A; assay: Activity at human 5HT2A receptor expressed in HEK293 cells assessed as [3H]inositol phosphate production by scintillation counting; assay type: functional, cell-based
Method in brief: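 HEK-293 cells transiently transfected with a mutated, constitutively active h5-HT2A receptor, labeled 18 h with […] [3H]myoinositol in serum- and myoinositol-free DMEM. Then 3 h at 37 °C in HBSS with LiCl (10 mM final), pargyline and compound. Lysis with ice-cold 0.1 M formic acid; total [3H]IP separated on AG1-X8 resin and counted by scintillation. Inverse-agonist pIC50.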

[3] = target: T2, 5-hydroxytryptamine receptor 2C (Homo sapiens, UniProt P28335); assay: Displacement of [125I]DOI from human recombinant 5HT2C receptor expressed in HEK293 cells by scintillation counting
T2 sequence (P28335 whole entry): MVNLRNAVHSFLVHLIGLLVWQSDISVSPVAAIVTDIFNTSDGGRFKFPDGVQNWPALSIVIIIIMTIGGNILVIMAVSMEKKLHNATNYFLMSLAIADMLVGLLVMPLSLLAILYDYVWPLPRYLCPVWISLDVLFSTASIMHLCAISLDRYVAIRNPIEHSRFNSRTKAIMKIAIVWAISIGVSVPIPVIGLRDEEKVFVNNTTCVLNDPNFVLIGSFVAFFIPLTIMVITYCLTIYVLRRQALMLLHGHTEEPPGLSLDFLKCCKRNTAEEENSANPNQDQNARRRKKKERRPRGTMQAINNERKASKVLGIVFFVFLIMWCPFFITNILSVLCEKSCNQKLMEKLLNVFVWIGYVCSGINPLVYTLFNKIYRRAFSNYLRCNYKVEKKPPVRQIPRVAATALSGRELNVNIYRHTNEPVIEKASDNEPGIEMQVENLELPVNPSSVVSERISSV

[4] = target: T1, 5-hydroxytryptamine receptor 2A; assay: Displacement of [3H]DOI from human recombinant 5HT2A receptor expressed in HEK293 cells by scintillation counting; assay type: cell-based; details: in the assay text read “[125I]DOI” for “[3H]DOI”
Method in brief: (§1)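 Crude membranes (5-25 μg protein) from HEK293 cells stably expressing human 5-HT2A or 5-HT2C. Radioligand [125I]DOI at 0.5 nM final; 10 μM cold DOI defines nonspecific binding. Buffer 20 mM HEPES pH 7.4, 10 mM MgCl2; 1 h at room temperature. Eight concentrations (1 pM–10 μM), each in triplicate. Vacuum filtration on GF/C, Tris wash, scintillation counting; pKi.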

[5] = test system: Rattus norvegicus; assay: Effect on behavioral activity in po dosed Sprague-Dawley rat assessed as reversal of DOI-induced inhibition of rearing behavior; assay type: functional
Method in brief: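 Adult male Sprague-Dawley rats dosed orally with compound 45 min before DOI (0.3 mg/kg), which lowers rearing. Fifteen minutes later, rearing recorded in photocell-monitored locomotor activity cages. A dose-response curve for reversal of DOI-induced rearing decrease yields an ED50.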

[6] = Half life in Wistar rat at 1.4 mg/kg, po; assay type: ADME, organism-based; set-up: dose 1.4 mg/kg, route oral; details: in vivo
Method in brief: (§2)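 Male Wistar rats, fasted overnight, single oral dose in 80% Tween-80/20% water. Jugular vein blood sampled serially over 24 h ([…]); sodium-heparin plasma stored at -70 °C, quantified by HPLC/MS/MS (LLOQ 1 ng/mL, ULOQ 2000 ng/mL). n = 2-3 animals; noncompartmental analysis; values as mean ± SD.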

[7] = Cmax in Wistar rat at 1.4 mg/kg, po; assay type: ADME, organism-based; set-up: dose 1.4 mg/kg, route oral; details: in vivo
Method in brief: as §2

[8] = AUC (0 to infinity) in Wistar rat at 1.4 mg/kg, po; assay type: ADME, organism-based; set-up: time infinity, dose 1.4 mg/kg, route oral; details: plasma
Method in brief: as §2

[9] = Tmax in Wistar rat at 1.4 mg/kg, po; assay type: ADME, organism-based; set-up: dose 1.4 mg/kg, route oral; details: in vivo
Method in brief: as §2

[10] = test system: Rattus norvegicus; assay: Effect on behavioral activity in Wistar rat assessed as decrease in number of non-rapid eye movement bouts at 1.4 mg/kg, po after 2 hrs; assay type: functional, organism-based; set-up: dose 1.4 mg/kg
Method in brief: (§3)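 Male Wistar rats (300 ± 25 g) implanted for continuous EEG/EMG recording, 1 week recovery. Repeated-measures design: each rat received each treatment, including 80% Tween-80 vehicle, in random order by oral gavage. Non-REM sleep parameters scored hourly after dosing; at least five rats per compound.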

[11] = test system: Rattus norvegicus; assay: Effect on behavioral activity in Wistar rat assessed as increase in non-rapid eye movement delta power at 1.4 mg/kg, po after 1 hr; assay type: functional, organism-based; set-up: dose 1.4 mg/kg
Method in brief: as §3

[12] = test system: Rattus norvegicus; assay: Effect on behavioral activity in Wistar rat assessed as increase in non-rapid eye movement delta power at 1.4 mg/kg, po after 2 hrs; assay type: functional, organism-based; set-up: dose 1.4 mg/kg
Method in brief: as §3

[13] = test system: Rattus norvegicus; assay: Effect on behavioral activity in Wistar rat assessed as increase in non-rapid eye movement bout length at 1.4 mg/kg, po after 1 hrs; assay type: functional, organism-based; set-up: dose 1.4 mg/kg
Method in brief: as §3

[14] = target: T2, 5-hydroxytryptamine receptor 2C; assay: Displacement of [3H]DOI from human recombinant 5HT2C receptor expressed in HEK293 cells by scintillation counting; assay type: cell-based; details: in the assay text read “[125I]DOI” for “[3H]DOI”
Method in brief: as §1

[15] = test system: Rattus norvegicus; assay: Effect on behavioral activity in Wistar rat assessed as increase in non-rapid eye movement delta power at 1.4 mg/kg, po after 4 hrs; assay type: functional, organism-based; set-up: dose 1.4 mg/kg
Method in brief: as §3

[16] = target: 5-hydroxytryptamine receptor 2A (Rattus norvegicus, UniProt P14842); assay: Displacement of [125I]DOI from rat recombinant 5HT2A receptor by scintillation counting
5-hydroxytryptamine receptor 2A (Rattus norvegicus, UniProt P14842), sequence (P14842 whole entry): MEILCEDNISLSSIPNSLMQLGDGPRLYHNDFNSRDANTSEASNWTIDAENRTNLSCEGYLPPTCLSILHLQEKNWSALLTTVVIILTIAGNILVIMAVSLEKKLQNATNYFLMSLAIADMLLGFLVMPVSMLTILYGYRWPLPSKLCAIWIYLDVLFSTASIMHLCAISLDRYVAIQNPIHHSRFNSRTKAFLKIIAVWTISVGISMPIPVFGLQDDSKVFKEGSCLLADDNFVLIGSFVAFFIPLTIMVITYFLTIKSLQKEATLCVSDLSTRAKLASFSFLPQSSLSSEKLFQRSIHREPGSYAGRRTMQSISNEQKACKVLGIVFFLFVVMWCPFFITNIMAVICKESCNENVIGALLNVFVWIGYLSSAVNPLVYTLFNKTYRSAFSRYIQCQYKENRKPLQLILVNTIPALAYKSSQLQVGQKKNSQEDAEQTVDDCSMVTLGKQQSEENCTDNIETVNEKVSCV

[17] = AUC (0 to infinity) in Wistar rat at 1.0 mg/kg, po; assay type: ADME, organism-based; set-up: time infinity, dose 1 mg/kg, route oral; details: plasma
Method in brief: as §2

[18] = Half life in Wistar rat at 1.0 mg/kg, po; assay type: ADME, organism-based; set-up: dose 1 mg/kg, route oral; details: in vivo
Method in brief: as §2

[19] = test system: Rattus norvegicus; assay: Effect on behavioral activity in Wistar rat assessed as increase in non-rapid eye movement bout length at 1 mg/kg, po after 2 hrs; assay type: functional, organism-based; set-up: dose 1 mg/kg
Method in brief: as §3

[20] = test system: Rattus norvegicus; assay: Effect on behavioral activity in Wistar rat assessed as increase in non-rapid eye movement delta power at 1 mg/kg, po after 2 hrs; assay type: functional, organism-based; set-up: dose 1 mg/kg
Method in brief: as §3

[21] = Cmax in Wistar rat at 1.0 mg/kg, po; assay type: ADME, organism-based; set-up: dose 1 mg/kg, route oral; details: in vivo
Method in brief: as §2

[22] = Tmax in Wistar rat at 1.0 mg/kg, po; assay type: ADME, organism-based; set-up: dose 1 mg/kg, route oral; details: in vivo
Method in brief: as §2

[23] = Cmax in Wistar rat at 1.5 mg/kg, po; assay type: ADME, organism-based; set-up: dose 1.5 mg/kg, route oral; details: in vivo
Method in brief: as §2

[24] = AUC (0 to infinity) in Wistar rat at 1.5 mg/kg, po; assay type: ADME, organism-based; set-up: time infinity, dose 1.5 mg/kg, route oral; details: plasma
Method in brief: as §2

[25] = Half life in Wistar rat at 1.5 mg/kg, po; assay type: ADME, organism-based; set-up: dose 1.5 mg/kg, route oral; details: in vivo
Method in brief: as §2

[26] = Tmax in Wistar rat at 1.5 mg/kg, po; assay type: ADME, organism-based; set-up: dose 1.5 mg/kg, route oral; details: in vivo
Method in brief: as §2

SMILES: COc1ccc(NC(=O)Nc2ccc(C(F)(F)F)cc2)cc1-c1c(Br)cnn1C
- Ki [1]: 0.316 nM
- IC50 ([2]; read-out: pIC50 (converted)): 1.58 nM
- Ki [3]: 3.98 nM

SMILES: COc1ccc(NC(=O)Nc2ccc(F)cc2)cc1-c1c(Br)cnn1C
- Ki [4]: 0.251 nM
- ED50 [5]: 0.7 mg/kg
- half-life [6]: 120 min
- Cmax [7]: 85 ng/mL
- IC50 ([2]; read-out: pIC50 (converted)): 0.251 nM
- AUC(0-inf) [8]: 507 ng·h/mL
- Tmax [9]: 4 h
- Activity [10]: Active
- Ki [3]: 31.6 nM
- Activity [11]: Active
- Activity [12]: Active

SMILES: COc1ccc(NC(=O)Nc2cc(C(F)(F)F)cc(C(F)(F)F)c2)cc1-c1c(Br)cnn1C
- Ki [1]: 0.398 nM
- IC50 ([2]; read-out: pIC50 (converted)): 2 nM
- Ki [3]: 31.6 nM

SMILES: COc1ccc(NC(=O)Nc2ccc(F)cc2F)cc1-c1c(Br)cnn1C [NELOTANSERIN]
- Activity [13]: Active
- ED50 [5]: 0.7 mg/kg
- Ki [14]: 158 nM
- half-life [6]: 180 min
- Cmax [7]: 44 ng/mL
- Ki [1]: 0.631 nM
- IC50 ([2]; read-out: pIC50 (converted)): 0.631 nM
- AUC(0-inf) [8]: 298 ng·h/mL
- Tmax [9]: 3 h
- Activity [10]: Active
- Activity [15]: Active
- Ki [16]: 5.01 nM

SMILES: COc1ccc(NC(=O)Nc2ccc(Cl)cc2)cc1-c1c(Br)cnn1C
- Ki [4]: 0.501 nM
- ED50 [5]: 0.5 mg/kg
- Ki [14]: 10 nM
- AUC(0-inf) [17]: 281 ng·h/mL
- half-life [18]: 180 min
- IC50 [2]: 0.7 nM
- IC50 ([2]; read-out: pIC50 (converted)): 0.794 nM
- Activity [19]: Active
- Activity [20]: Active
- Cmax [21]: 45 ng/mL
- Tmax [22]: 3 h

SMILES: COc1ccc(NC(=O)Nc2ccc(F)cc2F)cc1-c1c(Cl)cnn1C
- Ki [1]: 0.631 nM
- IC50 ([2]; read-out: pIC50 (converted)): 1 nM
- Ki [3]: 316 nM

SMILES: COc1ccc(NC(=O)Nc2cccc(F)c2)cc1-c1c(Br)cnn1C
- Ki [1]: 0.316 nM
- IC50 ([2]; read-out: pIC50 (converted)): 0.794 nM
- Ki [3]: 39.8 nM

SMILES: CC(C)Oc1ccc(NC(=O)Nc2ccc(Cl)cc2)cc1-c1c(Br)cnn1C
- Ki [14]: 10 nM
- Ki [1]: 0.316 nM
- IC50 ([2]; read-out: pIC50 (converted)): 1.58 nM

SMILES: COc1ccc(NC(=O)Nc2ccc(C(C)C)cc2)cc1-c1c(Br)cnn1C
- Ki [14]: 25.1 nM
- Ki [1]: 0.316 nM
- IC50 ([2]; read-out: pIC50 (converted)): 2.51 nM

SMILES: Cn1ncc(Br)c1-c1cc(NC(=O)Nc2ccc(Cl)cc2)ccc1OCCc1ccccc1
- Ki [14]: 794 nM
- Ki [1]: 6.31 nM
- IC50 ([2]; read-out: pIC50 (converted)): 50.1 nM

SMILES: COc1ccc(NC(=O)Nc2ccc(Cl)cc2)cc1-c1c(Cl)cnn1C
- Ki [4]: 0.158 nM
- ED50 [5]: 0.7 mg/kg
- Cmax [23]: 41 ng/mL
- AUC(0-inf) [24]: 478 ng·h/mL
- Ki [14]: 10 nM
- half-life [25]: 300 min
- IC50 ([2]; read-out: pIC50 (converted)): 0.501 nM
- Tmax [26]: 6 h
- Ki [16]: 2 nM
- Activity [12]: Active

SMILES: COc1ccc(NC(=O)Nc2ccc(Cl)c(C(F)(F)F)c2)cc1-c1c(Br)cnn1C
- Ki [1]: 0.316 nM
- IC50 ([2]; read-out: pIC50 (converted)): 0.794 nM
- Ki [3]: 3.16 nM
